Screening results from PubChem.
sPLA2-III inh: human group III sPLA2 inhibitors, primary screen, biochemical, QFRET, BODIPY PC-A2 liposome substrate; Group 3 secretory phospholipase A2 (Homo sapiens), Q9NZ20; QFRET BODIPY PC-A2 liposome hydrolysis, fluorescence; inhibition, % at 12.2 µM; 370,000 tested, 0.56% active;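 active = inhibition above mean plus 3 SD of compounds lying within the high and low control bounds, cut at about 19% in these data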;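 note: 0% = median of test compound wells and 100% = no enzyme DMSO wells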
proCasp7 act: procaspase-7 activators, primary screen, counter-screen for procaspase-3 activator project, biochemical, absorbance, HTS, human | recombinant procaspase-7, Ac-DEVD-pNA absorbance 405 nm; D23A/D198A/D206A triple mutant, cannot self-cleave; scale: DMSO 0, 5 µM enzyme 100 | activation, % at 8.5 µM | 330,000 tested, 0.093% active;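 active = percent activation above the screen-wide mean plus 3 SD, cut at about 25% in these data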
Target sequence (P55210 whole entry D23A/D198A/D206A): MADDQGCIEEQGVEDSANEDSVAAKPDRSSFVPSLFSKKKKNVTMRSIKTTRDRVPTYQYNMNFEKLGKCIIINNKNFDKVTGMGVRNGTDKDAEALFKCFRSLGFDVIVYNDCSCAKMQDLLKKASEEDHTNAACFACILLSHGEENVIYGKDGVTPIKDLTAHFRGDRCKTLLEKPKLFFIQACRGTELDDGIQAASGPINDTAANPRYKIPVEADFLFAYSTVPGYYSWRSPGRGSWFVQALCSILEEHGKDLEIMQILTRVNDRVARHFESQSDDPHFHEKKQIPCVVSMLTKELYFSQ
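Assay system: Uncleavable procaspase-7 mutant enzyme; Input: 2 µM procaspase-7 mutant as dispensed; Also added: DEVD-pNA substrate; Medium: Zinc-free HEPES pH 7.4 with 300 mM NaCl, 0.01% Triton X-100; Timing: 1 h compound preincubation, 2 h substrate cleavage, 25 °C; Measured by: Epi-absorbance of released pNA at 405 nm, two timepoints.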
Arrestin-AP2 inh: inhibitors of beta-arrestin/AP2 binding, primary screen, biochemical, GPCR trafficking, flow cytometry; AID 504490, 2011; 340,000 tested, 0.31% active; inhibition, % at 10 µM; FITC-arrestin peptide / GST-AP2 beads; AP2 beta2 appendage carries R879A mutation; beta-arrestin 1 C-terminal peptide binding to AP2 beta2-adaptin appendage (human);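 active = inhibition above a set limit, near 3 SD of compounds lacking own fluorescence, cut at about 54% in these data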;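 note: plate controls were DMSO wells for no effect and 5 µM unlabelled arrestin peptide for full effect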
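system = GST-tagged AP2 beta2-adaptin appendage (R879A) on 4 µm glutathione beads | reagent = FITC-labelled arrestin peptide probe, 50 nM final | schedule = compound with beads 12 min RT, then probe 1 h RT | signal = HyperCyt-sampled flow cytometry, FL1 channel, ex 488/em 535 nm | read-out = percent response from loss of bead-bound FITC fluorescence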
PLCb3 inh: human PLC-beta3 inhibitors, primary screen, biochemical, fluorescence | 370,000 tested, 0.18% active | inhibition, % at 12.2 µM | 1-phosphatidylinositol 4,5-bisphosphate phosphodiesterase beta-3 (Homo sapiens), Q01970 | Purified PLC-beta3, fluorogenic substrate; in the data active = inhibition above about 11%;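 note: 0% = median of compound wells on plate and 100% = full blocker control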
PLC-gamma1 inh: PLC-gamma1 enzyme inhibitors, primary screen, biochemical, fluorescence, purified enzyme; fluorogenic substrate; inhibition, % at 12.2 µM; AID 720700, 2013; 370,000 tested, 0.84% active; in the data active = inhibition above about 9.5%
procasp3 activ: activators of human procaspase-3 D3A mutant, primary screen, biochemical, absorbance, PC-3 D3A mutant, single concentration; 330,000 tested, 0.11% active; activation, % at 8.5 µM; AID 463141, 2010; recombinant procaspase-3 D3A, Ac-DEVD-pNA absorbance 405 nm;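 active = activation above the mean of all tested compounds plus 3 SD, cut at about 21% in these data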;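 note: 0% = DMSO alone and 100% = DMSO wells spiked with extra 5 µM PC-3 D3A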
Target sequence (P42574 whole entry D9A/D28A/D175A): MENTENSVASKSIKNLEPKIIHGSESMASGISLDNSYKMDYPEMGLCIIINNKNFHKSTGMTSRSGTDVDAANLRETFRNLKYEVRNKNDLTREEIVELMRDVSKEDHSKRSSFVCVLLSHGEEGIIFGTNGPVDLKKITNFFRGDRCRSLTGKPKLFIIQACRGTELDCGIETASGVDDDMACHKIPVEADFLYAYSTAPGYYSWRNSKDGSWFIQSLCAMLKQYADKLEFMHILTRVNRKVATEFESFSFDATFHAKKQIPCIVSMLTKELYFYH
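Assay system: Procaspase-3 D3A mutant, all three cleavage aspartates alanine. Buffer or medium: Zinc-free HEPES saline buffer with Triton X-100. Times: 1 h compound preincubation, 2 h substrate hydrolysis at 25 °C. Measured by: 405 nm absorbance of p-nitroaniline, reads at 0 and 120 min. Read-out basis: percent activation relative to control range. Replicates: singlicate.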
hGIII sPLA2 conf: human group III sPLA2 inhibitors, confirmation, biochemical, QFRET, triplicate. 2,000 tested, 34% active. inhibition, % at 12.2 µM. recombinant hGIII-sPLA2, BODIPY PC-A2 QFRET fluorescence. AID 743280, 2014. shares compounds with sPLA2-III inh;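 active = mean inhibition across triplicates above the hit cutoff set in the earlier primary screen, cut at about 19% in these data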;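 note: 0% = enzyme with DMSO and 100% = DMSO wells lacking enzyme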
BODIPY interf: 535nm fluorescence optical interference, confirmation, artefact control for HGIII-sPLA2 inhibitor project, biochemical, QFRET; shares compounds with sPLA2-III inh; BODIPY FL product fluorescence interference; inhibition, % at 12.2 µM; 2,000 tested, 8.5% active;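 active = average inhibition above the solvent-only control mean plus 3 SD, cut at about 6% in these data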;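 note: 0% = DMSO with substrate plus product and 100% = DMSO with substrate alone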
535nm interf DR: 535nm fluorescence optical interference, dose response, artefact control for HGIII-sPLA2 inhibitor project, biochemical, QFRET; 240 tested, under 10 active; shares compounds with sPLA2-III inh; IC50, µM; BODIPY FL product fluorescence interference, cell-free;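 active = IC50 at or below 10 µM; inactive = IC50 above 10 µM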
Numbers without * were called inactive; / = no result given. Rows were chosen to be rich in hits. Some 1.9% of all compounds tested hit in one or more screens of this group.

SMILES	sPLA2-III inh	proCasp7 act	Arrestin-AP2 inh	PLCb3 inh	PLC-gamma1 inh	procasp3 activ	hGIII sPLA2 conf	BODIPY interf	others
COc1ccc(CC(N)c2csc(Nc3cccc(OC)n3)n2)cc1 (stereo not given)	4	/	/	0	0	/	/	/
OC(c1ccccc1)C(NCc1ccccc1)c1ccccc1 (stereo not given)	-4	/	/	-5	2	/	/	/
Cc1cc(C(=O)Nc2ccc(F)cc2)n(-c2ccccc2)n1	4	/	/	2	1	/	/	/
CCCCCCCCN1C(=O)[C@@H](CC(=O)N2CCCCC2)C[C@@]2(C(=O)OC)C1=C[C@H](COCc1ccccc1)O[C@@H]2C	-19	/	/	-2	-3	/	/	/
CCc1cc(C(=O)Nc2nc(-c3ccccn3)cs2)sc1C	21*	-6	-19	-74	-55	0	25*	3
Cc1cccc2sc(NNC(=O)c3ccc(S(=O)(=O)N4CC(C)CC(C)C4)cc3)nc12 (stereo not given)	47*	-38	7	-175	-138	-16	47*	3
O=C(NNC(=S)NC(=O)c1ccccc1)c1cccc([N+](=O)[O-])c1	25*	-20	-17	-2	1	-7	25*	-1
Cc1cccc(N2CCN(S(=O)(=O)c3c(C)noc3/C=C/N(C)C)CC2)c1C	27*	-4	-7	-11	-3	4	24*	-5
C(=N\Nc1nc2ccccc2[nH]1)/c1ccccn1	12	/	2	0	0	/	/	/
CN1CCS/C1=C/C=C1/SC(=S)N(Cc2ccccc2)C1=O	-32	-8	0	-17	-18	-6	/	/
NC(=S)Nn1c(-c2ccccc2)nc2ccccc2c1=O	19*	-11	-4	-3	3	-2	6	0
O=c1[nH]c(C2CCN(S(=O)(=O)c3ccc4c(c3)OCCO4)CC2)nc2c1nnn2Cc1ccc(F)cc1	-29	-5	-4	-6	1	1	/	/
Cn1c(=O)c(=O)n(C)c2cc(S(=O)(=O)N3CCN(Cc4ccc5c(c4)OCO5)CC3)ccc21	-1	/	/	0	5	/	/	/
CN(Cc1ccccc1)C(=O)c1csc([C@@H]2O[C@H](CO)[C@@H](O)[C@H]2O)n1	20*	/	/	-4	2	/	-6	-4
Cc1ccc(NC(=S)NNC(=O)c2ccccc2O)c(C)c1	49*	-8	9	-19	-13	-7	37*	-1	535nm interf DR=>122
CN(C)c1ccc(CCc2ccc(N)cc2)cc1	7	5	23	-17	-6	5	/	/
CC(C)CC(N)c1csc(NC(=O)Nc2ccccc2C(C)C)n1 (stereo not given)	22*	/	/	1	3	/	3	-21
CN(CC(=O)Nc1ccc(F)c(F)c1F)C(=O)C1=NN(c2ccccc2)C(=O)CC1	7	-4	-2	-7	-4	-2	/	/
CN(C)CC(=O)N[C@@H]1C[C@@H]2O[C@@H](CO)CC[C@@H]2O[C@@H]1CCc1ccc(C2=CCCCC2)cc1	-18	/	/	1	-1	/	/	/
COc1ccc(Cl)cc1NC(=O)CN(C)C(=O)CN1C(=O)NC(C)(c2ccc3ccccc3c2)C1=O (stereo not given)	-54	/	-6	1	5	/	/	/
O=C(CCc1ccccc1)N[C@H]1/C(=N/O)CCC[C@]12C(=O)N(Cc1ccccc1)c1ccccc12	2	/	/	-3	1	/	/	/
Cc1ccc(C=C2C(=O)c3ccccc3C2=O)o1	1	-21	0	-3	-3	-8	/	/
Cc1cc(N2CCN(Cc3ccc4c(c3)OCO4)CC2)n2nc(C)nc2n1	13	/	/	-4	0	/	/	/
CC12CCC(C(=O)N(CSC(=S)N/N=C\c3ccccc3O)C1=O)C2(C)C (stereo not given)	28*	-12	8	-6	-9	-10	36*	4
COc1ccc(-n2c(SCC(=O)Nc3cc(C)c(NC(=O)c4ccccc4)cc3OC)nnc2-c2cccnc2)cc1	-5	/	/	5	-1	/	/	/
SMILES	sPLA2-III inh	proCasp7 act	Arrestin-AP2 inh	PLCb3 inh	PLC-gamma1 inh	procasp3 activ	hGIII sPLA2 conf	BODIPY interf	others
COC(=O)c1sc(C(C)(C)C)cc1CS(=O)(=O)c1ccc(Cl)cc1	-5	10	-1	-4	-1	-4	/	/
COC(=O)C[C@@H]1CC[C@@H]2[C@@H](COc3ccc(NC(=O)c4ccc(F)cc4)cc3C(=O)N2C)O1	1	/	/	3	3	/	/	/
O=[N+]([O-])c1ccccc1-c1ccc(CN2CCN(c3ccccc3)CC2)o1	8	-7	-12	-61	-33	5	/	/
Cc1ccc(Nc2c(-c3ccccn3)nc3cccc(C)n23)cc1	23*	7	38	-16	-4	0	12	-25
COc1ccc(NC(=S)NC(NC(=O)c2cccc(Cl)c2)C(Cl)(Cl)Cl)c([N+](=O)[O-])c1 (stereo not given)	29*	-5	7	3	1	1	52*	12*
COc1cc(CC(=O)OCC(=O)c2c[nH]c3ccccc23)cc(OC)c1OC	-13	12	19	-17	-13	2	/	/
COc1ccc(C)cc1NC(=O)CCCN1C(=S)NC(C)(C)CC1C (stereo not given)	24*	-5	-5	-4	-1	1	9	-3
O=C(NNc1nc(-c2ccccc2)cs1)c1ccccc1	35*	-9	-1	-13	-6	-14	33*	7.3*
Nc1[nH]nc2nc(N3CCCC3)nc(-c3ccccc3)c12	1	-1	13	0	-1	-2	/	/
S=c1[nH]nc(-c2ccco2)n1-c1cccc2ccccc12	21*	-16	5	8	8	-8	25*	3
COc1ccc(Cl)cc1C(=O)NNC(=O)c1cccc(S(=O)(=O)N(C)C)c1	22*	0	-6	-12	-6	-6	-8	-6
CCC(Nc1ccc(OC)cc1)C(=O)N/N=C/c1ccc([N+](=O)[O-])cc1 (stereo not given)	20*	3	4	1	0	11	16	-5
O=S(=O)(Nc1ccccc1OC(F)F)c1ccc(S(=O)(=O)N2CCCC2)cc1	-6	7	-6	-4	2	3	/	/
